GPR7 antag – antagonists of human GPR7 (neuropeptides B/W receptor 1); P48145; inhibition, % at 4.4 µM; GPR7-expressing cells, fluorescence antagonist assay; 1.1% of 290,000 active; in the data active means inhibition above about 16%, passing the limit was not always enough;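 further: cells stimulated with the agonist NPW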
GalR3 antagonist – antagonists of human GalR3; O60755; HEK293 GalR3-CNG cAMP membrane potential fluorescence; galR3 body fused to GalR1 C-terminus; inhibition, % at 3 µM; 0.44% of 360,000 active;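 active means inhibition above the screen-wide average plus 3 SD, cut at about 13% in these data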;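 further: forskolin and galanin both at EC90 stimulate the cells; cAMP rise reported by CNG channel membrane potential dye signal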
Target sequence (O60755 1-299 limits assumed): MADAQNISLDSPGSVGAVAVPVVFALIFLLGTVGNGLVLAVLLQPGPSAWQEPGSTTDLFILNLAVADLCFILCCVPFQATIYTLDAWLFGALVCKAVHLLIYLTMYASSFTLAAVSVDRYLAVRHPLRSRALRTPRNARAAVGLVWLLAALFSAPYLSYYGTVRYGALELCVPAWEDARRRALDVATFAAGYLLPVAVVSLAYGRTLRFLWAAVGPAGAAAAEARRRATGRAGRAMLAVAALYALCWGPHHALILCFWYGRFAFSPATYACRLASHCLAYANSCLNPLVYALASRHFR
OX1R antag-1 – blocks the human orexin 1 receptor; 1.8% of 330,000 active; AID 485270; OX1R-expressing cells, FRET antagonist read-out; O43613; inhibition, % at 6.6 µM; in the data active means inhibition mostly above about 38%, no sharp cut-off; inactive means mostly below about 40%
Target sequence (O43613 whole entry, looked up): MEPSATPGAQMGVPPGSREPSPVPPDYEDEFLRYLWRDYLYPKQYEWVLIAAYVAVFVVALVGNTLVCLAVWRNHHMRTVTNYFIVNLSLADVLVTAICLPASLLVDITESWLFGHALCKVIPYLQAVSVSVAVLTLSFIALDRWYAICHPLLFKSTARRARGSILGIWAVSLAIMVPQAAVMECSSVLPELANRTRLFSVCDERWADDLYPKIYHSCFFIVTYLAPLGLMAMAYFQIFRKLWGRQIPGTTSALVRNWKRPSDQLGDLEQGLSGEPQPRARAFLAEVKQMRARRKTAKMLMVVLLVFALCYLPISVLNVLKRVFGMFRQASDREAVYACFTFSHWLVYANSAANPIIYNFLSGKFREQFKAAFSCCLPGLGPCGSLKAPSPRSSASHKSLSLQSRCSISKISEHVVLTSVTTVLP
CHO parental Ca – signal in parental CHO cells, OX1R antagonist counter-screen | parental CHO-K1, ATP-induced calcium, Fluo-8 fluorescence | inhibition, % at 5.6 µM | 0.63% of 330,000 active;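 active means inhibition above that plate's mean sample inhibition plus 3 SD, cut at about 26% in these data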
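Test system: untransfected parental CHO cell line; also added: ATP stimulus; dosing: 5.6 µM, single dose; signal: calcium-sensitive Fluo-8 fluorescence; measure: percent inhibition of ATP-evoked calcium rise, normalized to controls; benchmarks: low control ATP plus DMSO, high control DMSO only; replication: one well per compound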
OX1R antag-2 – antagonists of human orexin 1 receptor. O43613. CHO/OX1R cells, Fluo-8 calcium fluorescence, orexin A. inhibition, % at 5 µM. 0.43% of 330,000 active. AID 434989;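 active means inhibition above its plate's threshold, mean inhibition of all tested compounds on the plate plus 3 SD, cut at about 37% in these data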
OX1R HTRF confirm – confirmation of human orexin 1 receptor antagonists, HTRF format; shares compounds with OX1R antag-1; OX1R-expressing cells, HTRF antagonist assay; inhibition, % at 6.6 µM; 49% of 1,800 active; in the data active means inhibition above about 55%;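 further: CHO cells expressing OX1R stimulated with orexin A at about EC80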
CHO-K1 HTRF cnt – counter-screen for OX1R antagonists: effect in parental CHO-K1 cells. AID 493232. shares compounds with OX1R antag-1. 48% of 1,800 active. HTRF counterscreen. inhibition, % at 6.6 µM; in the data active means inhibition above about 17%
Large screens that a line does not name were inactive (follow-up assays come after a bar, where shown). The list is not random: actives were taken first. Their share in the collection is about 3.1%.

O=C1Nc2ccccc2Nc2ccc([N+](=O)[O-])cc21	none
CC(C)CN1CCC(=O)N(CCC#N)CC1	none
CC(=O)Nc1ccc(/C=N/NC(=O)CNC(=O)c2ccccc2)cc1	none
C=CCNC1=C(Cl)C(=O)c2ccccc2C1=O	OX1R antag-1 140.5 | OX1R HTRF confirm 64.3 | CHO-K1 HTRF cnt 93.6
Cn1c(=O)c(=O)n(C)c2cc(S(=O)(=O)N3CCN(Cc4ccccc4)CC3)ccc21	none
Cc1ccc(S(=O)(=O)NCc2cccc([N+](=O)[O-])c2)cc1	none (no result: GPR7 antag, OX1R antag-1, CHO parental Ca, OX1R antag-2)
O=C1C2C3C=CC(C4CC34)C2C(=O)N1/N=C/c1ccc([N+](=O)[O-])o1 (centres undefined)	none
Clc1cccc(/C=N\Nc2nccs2)c1	OX1R antag-1 81.8 | OX1R HTRF confirm inactive | CHO-K1 HTRF cnt inactive
CCN(CC)c1ccc(NC(=O)c2ccc3c(c2)c(C)c(C)n3C)cc1	OX1R antag-1 78 | OX1R HTRF confirm inactive | CHO-K1 HTRF cnt inactive
O=C1c2cccc3cccc(c23)C(=O)N1c1ccncc1	OX1R antag-1 110.6 | OX1R HTRF confirm inactive | CHO-K1 HTRF cnt 66.8
O=C(Nc1ccc(N2CCN(C(=O)c3ccccc3)CC2)c(Cl)c1)c1ccc(Br)o1	none
O=C(N/N=C/c1ccc([N+](=O)[O-])cc1)c1ccc(NS(=O)(=O)c2cccs2)cc1	none (no result: GPR7 antag)
CNc1ccc(/C=C(\CCC(=O)O)c2nc3ccccc3s2)cc1[N+](=O)[O-]	OX1R antag-1 87.4 | OX1R HTRF confirm inactive | CHO-K1 HTRF cnt inactive
CSc1nc2n(n1)C(c1cccs1)C1=C(CCCC1=O)N2 (centres undefined)	OX1R antag-1 105.7 | OX1R HTRF confirm inactive | CHO-K1 HTRF cnt inactive
CCN(CC(=O)Nc1ccccc1OC)C(=O)COc1ccc2ccccc2c1	OX1R antag-1 97.0 | OX1R HTRF confirm 66.5 | CHO-K1 HTRF cnt inactive
CCOc1ccc(NC(=O)CNS(=O)(=O)c2c(C)cc(C)cc2C)cc1	OX1R antag-1 82.4 | OX1R HTRF confirm 61.9 | CHO-K1 HTRF cnt inactive
O=C1c2ccccc2S(=O)(=O)c2cc(C(=O)N3CCC(N4CCCC4)CC3)ccc21	OX1R antag-1 101 (no result: GPR7 antag) | OX1R HTRF confirm inactive | CHO-K1 HTRF cnt 88
COc1cccc(-n2c(C)nc3c(cnn3-c3ccc(C)cc3)c2=O)c1	none
Cc1ccc2nc(CSc3nnc(-c4ccco4)n3-c3ccccc3)cc(=O)n2c1	none
COc1ccc(NC(=O)CSc2nnnn2C)c([N+](=O)[O-])c1	OX1R antag-1 117.4 | OX1R HTRF confirm inactive | CHO-K1 HTRF cnt 46.1
COc1ccc2cc3c(N)c(C(=O)N4CCCC4)sc3nc2c1	OX1R antag-1 97.5 | OX1R HTRF confirm 88.8 | CHO-K1 HTRF cnt inactive
O=[N+]([O-])C1=CC=C2C(=NC3(CCCCC3)N2O)C1=NCCO	OX1R antag-1 83.5 | OX1R HTRF confirm 72.7 | CHO-K1 HTRF cnt 111.8
O=C(Nc1ccccn1)c1ccc2ccccc2n1	OX1R antag-1 85.6 | OX1R HTRF confirm 67.9 | CHO-K1 HTRF cnt inactive
NS(=O)(=O)c1ccc(Nc2ccc3nonc3c2[N+](=O)[O-])cc1	OX1R antag-1 90 | OX1R HTRF confirm 63 | CHO-K1 HTRF cnt 110
COc1ccccc1-c1csc(C(NC(C)=O)c2ccc(F)c(F)c2)n1 (centres undefined)	none (no result: GPR7 antag, OX1R antag-1, CHO parental Ca, OX1R antag-2)
c1coc(-c2ccnc3ncnn23)c1	none
CCn1c(Cn2nnc(-c3ccccc3)n2)nnc1SCC(=O)Nc1ccc(N(C)C)cc1	none
O=C(N/N=C/c1ccc([N+](=O)[O-])cc1)c1ccc2nc[nH]c2c1	OX1R antag-1 113.9 | OX1R HTRF confirm inactive | CHO-K1 HTRF cnt 41.3
Cc1cc(N=NC(=O)c2ccccc2O)c2ccccc2c1O	OX1R antag-1 120 | OX1R HTRF confirm 94 | CHO-K1 HTRF cnt 48
O=C1c2ccc3c4c(ccc(c24)C(=O)N1Cc1cccnc1)C(=O)N(Cc1cccnc1)C3=O	none (no result: GalR3 antagonist, OX1R antag-1, CHO parental Ca, OX1R antag-2)
Cc1ccc(N=Cc2nc(-c3ccc(C)cc3)oc2O)cc1	none (no result: OX1R antag-1, CHO parental Ca, OX1R antag-2)
O=C(CN1C(=O)C2CC=CCC2C1=O)Nc1cc(C(F)(F)F)ccc1N1CCCC1 (centres undefined)	none (no result: GPR7 antag)
Cc1nn2c(nc1=O)SCC(c1ccccc1)=N2	OX1R antag-1 145.1 | OX1R HTRF confirm inactive | CHO-K1 HTRF cnt 62.2
Cn1c(O)c(N=NC(=O)c2ccco2)c2ccccc21	OX1R antag-1 166 | OX1R HTRF confirm 83 | CHO-K1 HTRF cnt 53
O=C(Cc1cccs1)Nc1ccc(-c2nnc(-c3ccccc3)o2)cc1	none
O=C(CSc1ccc(-c2ccccc2)nn1)c1ccccc1	OX1R antag-1 81.6 | OX1R HTRF confirm inactive | CHO-K1 HTRF cnt inactive
O=C(Oc1ccc(Cl)c2cccnc12)N1CCOCC1	none
Cc1cccnc1-n1c(CCN2C(=O)c3ccccc3C2=O)nc2ccccc2c1=O	OX1R antag-1 91.7 | OX1R HTRF confirm 84.6 | CHO-K1 HTRF cnt inactive
Cc1ccc(OCCSc2nc3ncnc(N)c3[nH]2)cc1	OX1R antag-1 99.3 | OX1R HTRF confirm inactive | CHO-K1 HTRF cnt inactive
O=S(=O)(c1ccc(SCCOc2ccc(Br)cc2)nc1)N1CCCC1	none (no result: GPR7 antag)
CCN(C(=O)CSc1nc(N)cc(=O)[nH]1)c1c(N)n(Cc2ccccc2)c(=O)[nH]c1=O	none (no result: GPR7 antag)
CN(CCCC(=O)NC1CC(C)(C)NC(C)(C)C1)S(=O)(=O)c1ccc([N+](=O)[O-])cc1	OX1R antag-1 78.5 | OX1R HTRF confirm inactive | CHO-K1 HTRF cnt 59.0
Cn1c(O)c(N=NC(=O)CNC(=O)c2ccco2)c2ccccc21	OX1R antag-1 79 | OX1R HTRF confirm inactive | CHO-K1 HTRF cnt 48
CCCn1c(C(O)c2ccc(OC)c(OC)c2)nc2ccccc21 (centres undefined)	none
Cc1c(Cl)c([N+](=O)[O-])nn1CCCC(=O)N(Cc1ccccc1)Cc1ccccc1	OX1R antag-1 84 | OX1R HTRF confirm 85 | CHO-K1 HTRF cnt inactive
CCN(C(=O)Cn1c(=O)oc2ccccc21)c1c(N)n(Cc2ccccc2)c(=O)[nH]c1=O	none (no result: GPR7 antag)
CCOc1ccc(NC(=O)CN2C(=O)NC3(CCCCCC3)C2=O)cc1	none (no result: GPR7 antag)
Cn1cc(Cl)c(C(=O)N/N=C/c2ccc3c4c(cccc24)CC3)n1	OX1R antag-1 91.5 (no result: GalR3 antagonist) | OX1R HTRF confirm 83.9 | CHO-K1 HTRF cnt inactive
Cn1c(O)c(N=NC(=O)c2ccccc2O)c2ccccc21	OX1R antag-1 121 | OX1R HTRF confirm 91 | CHO-K1 HTRF cnt 29
Cc1ccc(CNC(=O)c2ccc3c(c2)S(=O)(=O)c2ccccc2C3=O)o1	none (no result: GPR7 antag)
